In ChEMBL document CHEMBL1125784, “Geiparvarin analogues. 2. Synthesis and cytostatic activity of 5-(4-arylbutadienyl)-3(2H)-furanones and of N-substituted 3-(4-oxo-2-furanyl)-2-buten-2-yl carbamates” (J Med Chem, 1991):
≈ marks a conversion by molar mass, not a printed value.

Columns and labels:
Type in all cases: functional, cell-based
[1] = test system: FM3A; experiment: Inhibitory activity against proliferation of murine mammary carcinoma FM3A tumor cell line; conditions: Mus musculus
Procedure, shortened: (§1)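 Molt/4F or FM3A cells were suspended in growth medium and plated at 5×10^4 cells/well with varying compound concentrations. They proliferated 72 h at 37 °C in a humidified, CO2-controlled atmosphere before Coulter-counter enumeration. IC50 is the concentration giving a 50% drop in viable cell count.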

[2] = test system: L1210; experiment: Inhibitory activity against proliferation of murine leukemia L1210 tumor cell line; conditions: Mus musculus
Procedure, shortened: (§2)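 L1210 cells in growth medium, seeded at 5×10^4 cells/well with a range of test compound concentrations, grown 48 h at 37 °C in humidified CO2-controlled air. Cells were counted in a Coulter counter. IC50 is the concentration reducing viable cell number by 50%.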

[3] = test system: MT4; experiment: Inhibitory activity against proliferation of human T-lymphocyte MT-4 tumor cell line
Procedure, shortened: (§3)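 MT-4 cells in growth medium, plated at 6.25×10^4 cells/well with serial compound concentrations. Incubation was 72 h at 37 °C, humidified and CO2-controlled, then cells were counted electronically (Coulter). IC50 is the concentration lowering viable cell number by 50%.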

[4] = test system: MOLT-4F; experiment: Inhibitory activity against proliferation of human T-lymphoblast Molt/4F tumor cell line; procedure, shortened: as §1
[5] = test system: FM3A; experiment: Inhibitory activity against proliferation of murine (FM3A) tumor cell.; conditions: Mus musculus; procedure, shortened: as §1
[6] = test system: L1210; experiment: Inhibitory activity against proliferation of murine (L1210) tumor cell.; conditions: Mus musculus; procedure, shortened: as §2
[7] = test system: MT4; experiment: Inhibitory activity against proliferation of human(MT-4) tumor cell.; procedure, shortened: as §3
[8] = test system: MOLT-4F; experiment: Inhibitory activity against proliferation of human(Molt/4F) tumor cell.; procedure, shortened: as §1

**Q.** Which results are given for `COc1ccc(/C=C/C=C(\C)C2=CC(=O)C(C)(C)O2)cc1`?
**A.** IC50 [1]: 25 µg/mL (≈ 87.9 µM); IC50 [2]: 18 µg/mL (≈ 63.3 µM); IC50 [3]: 5.7 µg/mL (≈ 20 µM); IC50 [4]: 10 µg/mL (≈ 35.2 µM)

**Q.** What does the source list for `COc1cc2ccc(=O)oc2cc1OC/C=C(\C)C1=CC(=O)C(C)(C)O1`?
**A.** IC50 [5]: 3.9 µg/mL (≈ 10.9 µM); IC50 [6]: 2 µg/mL (≈ 5.61 µM); IC50 [7]: 0.6 µg/mL (≈ 1.68 µM); IC50 [8]: 2.9 µg/mL (≈ 8.14 µM)

**Q.** `C/C(=C\COC(=O)NC(C)C)C1=CC(=O)C(C)(C)O1` was tested. Which IC50 [1] did it give?
**A.** 7.2 µg/mL (≈ 26.9 µM)

**Q.** And the IC50 [2]?
**A.** 4.9 µg/mL (≈ 18.3 µM)

**Q.** What about the IC50 [3] of the same molecule?
**A.** 2.3 µg/mL (≈ 8.6 µM)

**Q.** And the IC50 [4]?
**A.** 6.6 µg/mL (≈ 24.7 µM)

**Q.** Which results are given for `C/C(=C\COC(=O)NC1CCCCC1)C1=CC(=O)C(C)(C)O1`?
**A.** IC50 [1]: 13 µg/mL (≈ 42.3 µM); IC50 [2]: 3.7 µg/mL (≈ 12 µM); IC50 [3]: 2.4 µg/mL (≈ 7.81 µM); IC50 [4]: 3.4 µg/mL (≈ 11.1 µM)

**Q.** What does the source list for `C/C(=C\C=C/C1CCCCC1)C1=CC(=O)C(C)(C)O1`?
**A.** IC50 [1]: 10.8 µg/mL (≈ 41.5 µM); IC50 [2]: 23 µg/mL (≈ 88.3 µM); IC50 [3]: 8.4 µg/mL (≈ 32.3 µM); IC50 [4]: 7.1 µg/mL (≈ 27.3 µM)

**Q.** `C/C(=C\C=C\c1ccc2ccc(=O)oc2c1)C1=CC(=O)C(C)(C)O1` was tested. Which IC50 [5] did it give?
**A.** > 100 µg/mL

**Q.** What about the IC50 [6] of the same molecule?
**A.** 63 µg/mL (≈ 195 µM)

**Q.** What about the IC50 [7] of the same molecule?
**A.** 2.9 µg/mL (≈ 9 µM)

**Q.** What about the IC50 [8] of the same molecule?
**A.** 13 µg/mL (≈ 40.3 µM)

**Q.** How did the IC50 [1] turn out when `C/C(=C\C=C\c1ccccc1)C1=CC(=O)C(C)(C)O1` was run?
**A.** 15 µg/mL (≈ 59 µM)

**Q.** And the IC50 [2]?
**A.** 14 µg/mL (≈ 55 µM)

**Q.** What about the IC50 [3] of the same molecule?
**A.** 6.5 µg/mL (≈ 25.6 µM)

**Q.** And the IC50 [4]?
**A.** 14 µg/mL (≈ 55 µM)

**Q.** What does the source list for `CCCCCCCCNC(=O)OC/C=C(\C)C1=CC(=O)C(C)(C)O1`?
**A.** IC50 [5]: 7.1 µg/mL (≈ 21 µM); IC50 [6]: 2 µg/mL (≈ 5.93 µM); IC50 [7]: 1.3 µg/mL (≈ 3.85 µM); IC50 [8]: 1.7 µg/mL (≈ 5.04 µM)

**Q.** How did the IC50 [5] turn out when `C/C(=C\COC(=O)NCCCl)C1=CC(=O)C(C)(C)O1` was run?
**A.** 20.8 µg/mL (≈ 72.3 µM)

**Q.** What about the IC50 [6] of the same molecule?
**A.** 5.1 µg/mL (≈ 17.7 µM)

**Q.** And the IC50 [7]?
**A.** 6.4 µg/mL (≈ 22.2 µM)

**Q.** What about the IC50 [8] of the same molecule?
**A.** 10.7 µg/mL (≈ 37.2 µM)

**Q.** With `C/C(=C\COC(=O)NCc1ccccc1)C1=CC(=O)C(C)(C)O1` as the molecule, how does the IC50 [1] read?
**A.** 8.1 µg/mL (≈ 25.7 µM)

**Q.** What about the IC50 [2] of the same molecule?
**A.** 4.7 µg/mL (≈ 14.9 µM)

**Q.** What about the IC50 [3] of the same molecule?
**A.** 2 µg/mL (≈ 6.34 µM)

**Q.** What about the IC50 [4] of the same molecule?
**A.** 6 µg/mL (≈ 19 µM)

**Q.** `C/C(=C\COC(=O)Nc1ccccc1)C1=CC(=O)C(C)(C)O1` was tested. Which IC50 [1] did it give?
**A.** > 200 µg/mL

**Q.** And the IC50 [2]?
**A.** > 200 µg/mL

**Q.** And the IC50 [3]?
**A.** 103 µg/mL (≈ 342 µM)

**Q.** What about the IC50 [4] of the same molecule?
**A.** > 200 µg/mL

**Q.** `CCCCNC(=O)OC/C=C(\C)C1=CC(=O)C(C)(C)O1` was tested. Which IC50 [1] did it give?
**A.** 7.7 µg/mL (≈ 27.4 µM)

**Q.** What about the IC50 [2] of the same molecule?
**A.** 2.6 µg/mL (≈ 9.24 µM)

**Q.** What about the IC50 [3] of the same molecule?
**A.** 1.2 µg/mL (≈ 4.27 µM)

**Q.** What about the IC50 [4] of the same molecule?
**A.** 5.3 µg/mL (≈ 18.8 µM)

**Q.** For `C/C(=C\COC(=O)NC(C)(C)C)C1=CC(=O)C(C)(C)O1`, which IC50 [1] is on record?
**A.** 7.1 µg/mL (≈ 25.2 µM)

**Q.** What about the IC50 [2] of the same molecule?
**A.** 4.1 µg/mL (≈ 14.6 µM)

**Q.** What about the IC50 [3] of the same molecule?
**A.** 2.1 µg/mL (≈ 7.46 µM)

**Q.** And the IC50 [4]?
**A.** 6.1 µg/mL (≈ 21.7 µM)

**Q.** Which results are given for `C=CCNC(=O)OC/C=C(\C)C1=CC(=O)C(C)(C)O1`?
**A.** IC50 [1]: 7.6 µg/mL (≈ 28.6 µM); IC50 [2]: 6.2 µg/mL (≈ 23.4 µM); IC50 [3]: 2.8 µg/mL (≈ 10.6 µM); IC50 [4]: 7.7 µg/mL (≈ 29 µM)
